Test results published in ChEMBL document CHEMBL2434825, “2-Heteroarylimino-5-arylidene-4-thiazolidinones as a new class of non-nucleoside inhibitors of HCV NS5B polymerase” (Eur J Med Chem, 2013).
Activity calls are given as the source filed them. The calls are words filed in the database; no cut-off is given here.

What was measured:
Hepatitis C virus [1] = experiment: Antiviral activity against Hepatitis C virus subtype 2a infected in human Huh7.5 cells assessed as inhibition of viral RNA replication at 100 uM after 42 hrs by […] assay relative to control; assay type: functional; settings: genotype 2a; for inhibition: Hepacivirus hominis, Huh-7; for inhibition at 100 µM: Huh-7, 42 h
How it was run: (§1)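 Replicon reporter cells (Huh7/Rep-Feo1b for 1b; Huh7.5-FGR-JC1-Rluc2A for 2a) kept in DMEM, 10% FCS, 0.5 mg/mL G418, 37 °C, 5% CO2. Seeded 1 × 10^4 cells/well, treated 8 h later with 100 μM compound or DMSO for 42 h. Luciferase signal read as percent of DMSO controls. Viability by MTS assay in parental Huh7.5 cells. Average of two independent experiments in duplicate.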

[2] = Cytotoxicity against human Huh7.5 cells assessed as cell viability at 100 uM after 42 hrs by MTS assay; assay type: cell-based, Huh-7; settings: read-out: Activity
[3] = Cytotoxicity against BHK cells transfected with HCV NS5B RdRp assessed as cell viability at 100 uM after 42 hrs by luciferase reporter gene assay; assay type: cell-based, Mesocricetus auratus; settings: hamster, read-out: Activity
How it was run: (§2)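 BHK cells stably carrying NS5B plus bicistronic (+)FLuc-(−)UTR-RLuc reporter, grown in DMEM, 10% FBS, 1 mg/mL G418, blasticidin. Seeded 1 × 10^4 cells/well, given 100 μM compound 8 h later, lysed 42 h post-treatment, dual luciferase read. Viability taken as firefly luciferase relative to DMSO controls. NS5B activity taken as percent reduction in RLuc/FLuc ratio versus DMSO. Two independent experiments in duplicate.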

[4] = Inhibition of HCV NS5BCdelta21 RdRp activity after 1 hr by liquid scintillation counting analysis in presence of [alpha-32P]UTP; parameters: species or system Hepacivirus hominis
How it was run: (§3)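 NS5BCΔ21 (300 ng) was incubated 1 h at 30 °C with 0.25 μM polyrA/U12, 25 μM UTP plus [α-32P]UTP and 1.0 mM MnCl2 in 20 mM Tris-HCl pH 7.0 with NaCl, Na glutamate, DTT, BSA, Tween-20, glycerol and RNase inhibitor. Reactions were stopped with cold 5% TCA/pyrophosphate, captured on GF-B filters and scintillation-counted versus a background-subtracted DMSO control. Screening used 100 μM; IC50 came from 8–12-point curves, duplicate, two experiments.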

[5] = Inhibition of HCV NS5B RdRp activity transfected in BHK cells at 100 uM after 42 hrs by dual-glo luciferase reporter gene assay relative to control; assay type: cell-based; settings: Hepacivirus hominis; how it was run: as §2
Hepatitis C virus [6] = experiment: Antiviral activity against Hepatitis C virus subtype 1b infected in human HuH7 cells assessed as inhibition of viral RNA replication at 100 uM after 42 hrs by […] assay relative to control; assay type: functional; settings: genotype 1b; for inhibition: Hepacivirus hominis, Huh-7; for inhibition at 100 µM: Huh-7, 42 h; how it was run: as §1
Hepacivirus hominis = experiment: Inhibition of HCV NS5BCdelta21 RdRp activity at 100 uM after 1 hr by liquid scintillation counting analysis in presence of [alpha-32P]UTP relative to control
How it was run: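 Template 0.25 μM polyrA/U12, with 25 μM UTP plus [α-32P]UTP. Inhibitor at 100 μM, 1 h, 30 °C. Stopped with cold 5% TCA/0.5 mM pyrophosphate, product filter-captured and counted by scintillation. Background-subtracted, relative to DMSO (100%). At least two independent experiments in duplicate.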

[7] = Selectivity ratio for Hepatitis C virus subtype 2a infected in human Huh7.5 cells over Hepatitis C virus subtype 1b infected in human HuH7 cells; assay type: functional, Huh-7
[8] = Inhibition of HCV NS5B RdRp activity; parameters: species or system Hepacivirus hominis; how it was run: as §3
[9] = Inhibition of 6xHis-tagged HCV NS5B RdRp activity; parameters: species or system Hepacivirus hominis; how it was run: as §3

Compound | inhibition (Hepatitis C virus [1]) | viability at 42 h, 100 µM [2] [%] | viability at 42 h, 100 µM [3] [%] | IC50 [4] [µM] | inhibition [5] | inhibition (Hepatitis C virus [6]) | inhibition (Hepacivirus hominis) [%] | inhibition at 100 µM (Hepatitis C virus [1]) [%] | inhibition at 100 µM (Hepatitis C virus [6]) [%] | Selectivity ratio [7] | IC50 [8] [µM] | IC50 [9] [µM]
O=C1N/C(=N\c2nnc(-c3ccc(Cl)cc3)s2)S/C1=C\c1c(F)cccc1Cl | inactive | 0 | 0 | 45.3 | inactive | inactive | 60.3 |  |  |  |  | 
O=C1N/C(=N\c2nnc(-c3ccc(F)cc3)s2)S/C1=C\c1ccccc1Cl |  | 15.6 | 11.4 | 64.9 | 61% |  | 53.9 | 95.3 | 98 |  |  | 
O=C1N/C(=N\c2nnc(-c3ccc(F)cc3)s2)S/C1=C\c1cccc(F)c1 |  | 59.7 | 55.1 | 34.6 | 85.9% |  | 72 | 98 | 95.5 |  |  | 
O=C1N/C(=N\c2nnc(-c3ccc(Cl)cc3)s2)S/C1=C\c1cccc(F)c1 |  | 60.3 | 58.1 | 48.2 | 63.1% |  | 65.5 | 95.6 | 92.8 |  |  | 
O=C1N/C(=N\c2nnc(-c3ccc(F)cc3)s2)S/C1=C\c1c(F)cccc1Cl |  | 74.6 | 89.8 |  |  |  | 28.1 | 98.5 | 99.4 |  |  | 
O=C1CS/C(=N/c2nnc(-c3ccc(F)cc3)s2)N1 |  | 14 |  | 38.6 | 57.9% |  | 76.1 | 72.8 | 70 |  |  | 
O=C1N/C(=N\c2nnc(-c3ccc(F)cc3)s2)S/C1=C\c1ccc([N+](=O)[O-])cc1 |  | 13.9 | 14.6 |  | 7% |  | 24.1 | 50.4 | 51.2 |  |  | 
O=C(CCl)Nc1nnc(-c2ccc(Cl)cc2)s1 |  | 81.9 | 98.9 |  |  |  | 20 |  |  |  |  | 
O=C1N/C(=N\c2nnc(-c3ccc(F)cc3)s2)S/C1=C\c1c(Cl)cccc1Cl |  | 73.2 | 72.2 | 19.8 | 13.6% |  | 74.1 | 98.9 | 98.8 |  |  | 
O=C1N/C(=N\c2nnc(-c3ccc(F)cc3)s2)S/C1=C\c1ccc(Cl)cc1Cl |  | 4.2 | 0 |  | inactive |  | 11.5 | 54.7 | 29.4 | 1.6 |  | 
O=C1N/C(=N\c2nnc(-c3ccc(Cl)cc3)s2)S/C1=C\c1ccccc1Cl | inactive | 0 | 0 | 33.8 | inactive | inactive | 73.6 |  |  |  |  | 
O=C1N/C(=N\c2nnc(-c3ccc(Cl)cc3)s2)S/C1=C\c1ccc(F)cc1 |  | 64.2 | 73.1 |  | inactive |  | 25 | 94.9 | 82.2 |  |  | 
Nc1nnc(-c2ccc(F)cc2)s1 |  | 18.6 |  |  | 9.4% |  | 15.4 | 52.4 | 46.8 |  |  | 
O=C1N/C(=N\c2nnc(-c3ccc(Cl)cc3)s2)S/C1=C\c1ccc([N+](=O)[O-])cc1 |  |  |  |  |  |  | 33 |  |  |  |  | 
COc1cccc(OC)c1/C=C1\S/C(=N/c2nnc(-c3ccc(Cl)cc3)s2)NC1=O |  | 80.4 | 87.4 |  |  |  | 24.1 | 98.9 | 97.7 |  |  | 
O=C(NN1C(=O)CSC1c1ccccc1F)c1cc(-c2ccc(F)cc2F)ccc1O (stereo not drawn) |  |  |  |  |  |  |  |  |  |  | 48 | 
O=C1N/C(=N\c2nnc(-c3ccc(Cl)cc3)s2)S/C1=C\c1ccc(Cl)cc1Cl | inactive | 0 | 0 |  | inactive | inactive | 25.7 |  |  |  |  | 
O=C1N/C(=N\c2nnc(-c3ccc(F)cc3)s2)S/C1=C\c1ccccc1F |  | 59.9 | 55.7 | 51.1 | 11% |  | 62.4 | 96.1 | 97.4 |  |  | 
COc1cccc(OC)c1/C=C1\S/C(=N/c2nnc(-c3ccc(F)cc3)s2)NC1=O |  | 63 | 73.7 |  | inactive |  | 19.7 | 93.2 | 87.7 |  |  | 
O=C1/C(=C/c2ccc(Br)cc2)SC(=S)N1NS(=O)(=O)c1ccccc1 |  |  |  |  |  |  |  |  |  |  |  | 0.44
O=C1N/C(=N\c2nnc(-c3ccc(Cl)cc3)s2)S/C1=C\c1ccccc1F |  | 13.1 | 12.8 | 56.2 | 65.6% |  | 56.2 | 98.5 | 96.4 |  |  | 
O=C1N/C(=N\c2nnc(-c3ccc(Cl)cc3)s2)S/C1=C\c1c(Cl)cccc1Cl |  | 76 | 94.9 | 5.6 |  |  | 82 | 98.1 | 98.5 |  |  | 
O=C(CCl)Nc1nnc(-c2ccc(F)cc2)s1 |  | 84.8 | 98.3 |  |  |  | 16 |  |  |  |  | 
Nc1nnc(-c2ccc(Cl)cc2)s1 |  | 32.4 | 28.6 |  | inactive |  | 16.8 | 72.8 | 37.4 | 1.6 |  | 
O=C1CS/C(=N/c2nnc(-c3ccc(Cl)cc3)s2)N1 |  | 13.3 | 15.2 | 42.5 | 65.7% |  | 74.4 | 89.8 | 54.1 | 1.6 |  | 
